One may read the half-life as the time needed for the level to fall by half in the phase considered. Low readings indicate fast loss, high ones slow loss.

The data set is described as follows: In vitro plasma stability. The following applies: rat, pH 7.4. In kind it is in vitro ADME. A digest of the protocol: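 Test compound prepared as a 1000 ng/mL stock in 0.01 M Tris-HCl (pH 7.4), then mixed in equal volume with rat plasma and incubated at 37 °C. Samples were taken at 0, 2, 5, 10, 30 and 60 min, and methanol was added to precipitate protein. After centrifugation at 12 000 rpm for 15 min and a second spin of the supernatant, UPLC-MS peak areas gave the half-life.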

Molecules are shown by their SMILES. Residues, ends and D or L forms follow the SMILES beside them.

As to `CC(C)C[C@H](NC(=O)[C@H](CCCCN)NC(=O)[C@H](CCCNC(=N)N)NC(=O)[C@@H]1CCCN1C(=O)[C@H](CCC(=O)O)NC(=O)CNC(=O)[C@H](Cc1ccc(O)cc1)NC(=O)[C@H](C)NC(=O)[C@@H](N)CO)C(=O)O` [peptide 1] (H-SAYGEPRKL-OH; N-terminus and C-terminus assumed), the half-life at 500 ng/mL is around 5 min. Then `CC[C@H](C)[C@H](NC(=O)[C@@H](N)[C@@H](C)O)C(=O)N[C@@H](Cc1c[nH]c2ccccc12)C(=O)N[C@@H](CCSC)C(=O)N[C@@H](CC(C)C)C(=O)N[C@@H](CC(C)C)C(=O)N[C@@H](CCSC)C(=O)N[C@@H](CC(C)C)C(=O)N[C@@H](CCC(N)=O)C(=O)O` [peptide 2] (H-TIWMLLMLQ-OH), with around 5 min.
